Test results taken from ChEMBL document CHEMBL4613275, “Sulfonimide and Amide Derivatives as Novel PPARα Antagonists: Synthesis, Antiproliferative Activity, and Docking Studies” (ACS Med Chem Lett, 2020).
Values belong to the compound of their own block, whether it stands above or below them. Calls of active or inactive are those of the source. No cut-off for these calls is given here.

Legend:
ASPC1 [1] = assay: Antiproliferative activity against human AsPC1 cells assessed as inhibition of cell growth at 75 uM incubated for 72 hrs by MTT assay relative to control; format: functional; conditions: ASPC1, 72 h
A498 [2] = assay: Antiproliferative activity against human A498 cells assessed as inhibition of cell growth incubated for 72 hrs by MTT assay; format: functional
Summary of the method: (§1)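 MTT viability assay after 72 h exposure to compound over 0–24 μM, 24 μM being the highest concentration. […] Data are means ± SD of duplicate experiments, five replicates each.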

HFF-1 = assay: Cytotoxicity against human HFF1 cells assessed as reduction in cell viability incubated for 72 hrs by MTT assay; format: cell-based; conditions: hff-1, 72 h; summary of the method: as §1
Capan-2 [3] = assay: Antiproliferative activity against human Capan2 cells assessed as inhibition of cell growth incubated for 72 hrs by MTT assay; format: functional; summary of the method: as §1
SW480 [4] = assay: Antiproliferative activity against human SW480 cells assessed as inhibition of cell growth at 75 uM incubated for 72 hrs by MTT assay relative to control; format: functional; conditions: SW480, 72 h
[5] = (§2) Antiproliferative activity against human PTJ86i cells assessed as inhibition of cell growth at 75 uM incubated for 72 hrs by MTT assay relative to control; format: functional
Capan-2 [6] = assay: Antiproliferative activity against human Capan2 cells assessed as inhibition of cell growth at 75 uM incubated for 72 hrs by MTT assay relative to control; format: functional; conditions: Capan-2, 72 h
BXPC-3 [7] = assay: Antiproliferative activity against human BxPC3 cells assessed as inhibition of cell growth incubated for 72 hrs by MTT assay; format: functional; summary of the method: as §1
BXPC-3 [8] = assay: Antiproliferative activity against human BxPC3 cells assessed as inhibition of cell growth at 75 uM incubated for 72 hrs by MTT assay relative to control; format: functional; conditions: BXPC-3, 72 h
[9] = Selectivity index, ratio of CC50 for human HFF1 cells to CC50 for human PTJ86i cells; format: toxicity; conditions: HFF1 cells and PTJ86i cells
SW480 [10] = assay: Antiproliferative activity against human SW480 cells assessed as inhibition of cell growth incubated for 72 hrs by MTT assay; format: functional; summary of the method: as §1
[11] = Selectivity index, ratio of CC50 for human HFF1 cells to CC50 for human PTJ64i cells; format: toxicity; conditions: HFF1 cells and PTJ64i cells
Homo sapiens [12] = species on record: Homo sapiens; assay: Antiproliferative activity against human PTJ86i cells assessed as inhibition of cell growth incubated for 72 hrs by MTT assay; format: functional; summary of the method: as §1
ASPC1 [13] = assay: Antiproliferative activity against human AsPC1 cells assessed as inhibition of cell growth incubated for 72 hrs by MTT assay; format: functional; summary of the method: as §1
Homo sapiens [14] = species on record: Homo sapiens; assay: Antiproliferative activity against human PTJ64i cells assessed as inhibition of cell growth incubated for 72 hrs by MTT assay; format: functional; summary of the method: as §1
A498 [15] = assay: Antiproliferative activity against human A498 cells assessed as inhibition of cell growth at 75 uM incubated for 72 hrs by MTT assay relative to control; format: functional; conditions: A498, 72 h
HT-29 [16] = assay: Antiproliferative activity against human HT-29 cells assessed as inhibition of cell growth incubated for 72 hrs by MTT assay; format: functional; summary of the method: as §1
[17] = target: T1, Peroxisome proliferator-activated receptor alpha (Homo sapiens, UniProt Q07869); assay: Antagonist activity at GAL4-tagged human PPARalpha LBD expressed in human HepG2 cells assessed as inhibition of Wy14,643-induced receptor transactivation incubated for 20 to 22 hrs by luciferase reporter gene assay; format: cell-based
T1 sequence (Q07869 whole entry): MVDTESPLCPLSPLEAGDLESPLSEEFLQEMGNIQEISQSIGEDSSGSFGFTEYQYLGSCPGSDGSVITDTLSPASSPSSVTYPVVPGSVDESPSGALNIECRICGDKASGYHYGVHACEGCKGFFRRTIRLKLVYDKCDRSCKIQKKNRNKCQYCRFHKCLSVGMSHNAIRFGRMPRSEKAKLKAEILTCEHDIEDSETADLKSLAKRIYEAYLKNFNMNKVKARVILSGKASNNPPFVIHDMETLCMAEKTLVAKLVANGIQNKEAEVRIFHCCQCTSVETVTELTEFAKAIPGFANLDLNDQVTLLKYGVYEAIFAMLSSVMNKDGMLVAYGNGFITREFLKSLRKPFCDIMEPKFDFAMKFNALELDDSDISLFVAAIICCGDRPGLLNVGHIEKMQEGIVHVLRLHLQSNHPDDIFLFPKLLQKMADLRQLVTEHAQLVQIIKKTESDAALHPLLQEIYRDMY

HT-29 [18] = assay: Antiproliferative activity against human HT-29 cells assessed as inhibition of cell growth at 75 uM incubated for 72 hrs by MTT assay relative to control; format: functional; conditions: HT-29, 72 h
[19] = target: T2, Peroxisome proliferator-activated receptor gamma (Homo sapiens) (UniProt P37231); assay: Effect on GAL4-tagged human PPARgamma LBD expressed in human HepG2 cells incubated for 20 to 22 hrs by luciferase reporter gene assay; format: cell-based
T2 sequence (whole entry): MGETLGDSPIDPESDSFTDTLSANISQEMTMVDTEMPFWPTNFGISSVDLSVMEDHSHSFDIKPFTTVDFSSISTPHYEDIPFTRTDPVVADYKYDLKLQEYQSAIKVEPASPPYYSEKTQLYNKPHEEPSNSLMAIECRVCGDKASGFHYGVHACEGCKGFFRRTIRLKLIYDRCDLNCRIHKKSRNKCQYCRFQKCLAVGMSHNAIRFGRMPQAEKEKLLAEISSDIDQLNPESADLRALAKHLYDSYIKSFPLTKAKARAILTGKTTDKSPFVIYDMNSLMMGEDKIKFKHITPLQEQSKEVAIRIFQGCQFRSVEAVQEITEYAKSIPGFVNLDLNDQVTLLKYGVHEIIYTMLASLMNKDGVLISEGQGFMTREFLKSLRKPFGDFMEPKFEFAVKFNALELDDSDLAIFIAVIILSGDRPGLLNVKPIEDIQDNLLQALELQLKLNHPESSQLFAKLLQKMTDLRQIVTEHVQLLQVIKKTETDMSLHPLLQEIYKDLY

Homo sapiens [20] = species on record: Homo sapiens; assay: Antiproliferative activity against human PTJ64i cells assessed as inhibition of cell growth at 75 uM incubated for 72 hrs by MTT assay relative to control; format: functional
Homo sapiens [21] = species on record: Homo sapiens; assay: as §2; format: functional
[22] = target: T2, Peroxisome proliferator-activated receptor gamma (Homo sapiens); assay: Agonist activity at GAL4-tagged human PPARgamma LBD expressed in human HepG2 cells incubated for 20 to 22 hrs by luciferase reporter gene assay; format: cell-based
HepG2 = assay: Cytotoxicity against human HepG2 cells at >5 uM; format: cell-based
[23] = target: T3, Peroxisome proliferator-activated receptor gamma (Homo sapiens, UniProt P37231); assay: Antagonist activity at GAL4-tagged human PPARgamma LBD expressed in human HepG2 cells assessed as inhibition of Rosiglitazone-induced receptor transactivation incubated for 20 to 22 hrs by luciferase reporter gene assay
T3 sequence (P37231 whole entry): T2 sequence (whole entry)

Compound: CC(C)(Oc1ccc(CCOc2ccc(NC(=O)c3ccccc3)cc2)cc1)C(=O)NS(=O)(=O)c1ccccc1
inhibition at 75 µM (ASPC1 [1]): 41 to 92%
inhibition (A498 [2]): Dose-dependent effect
CC50 (A498 [2]; A498, 72 h): 4.6 µM
CC50 (HFF-1): > 24 µM
inhibition (Capan-2 [3]): Dose-dependent effect
CC50 (Capan-2 [3]; Capan-2, 72 h): 7 µM
inhibition at 75 µM (SW480 [4]): 52 to 98%
inhibition at 75 µM [5]: 84 to 98%
inhibition at 75 µM (Capan-2 [6]): 41 to 92%
inhibition (BXPC-3 [7]): Dose-dependent effect
CC50 (BXPC-3 [7]; BXPC-3, 72 h): 7 µM
inhibition at 75 µM (BXPC-3 [8]): 41 to 92%
selectivity ratio [9]: > 11.3
inhibition (SW480 [10]): Dose-dependent effect
CC50 (SW480 [10]; SW480, 72 h): 7 µM
selectivity ratio [11]: > 9.45
inhibition (Homo sapiens [12]): Dose-dependent effect
inhibition (ASPC1 [13]): Dose-dependent effect
CC50 (ASPC1 [13]; ASPC1, 72 h): 7 µM
inhibition (Homo sapiens [14]): Dose-dependent effect
inhibition at 75 µM (A498 [15]): 51 to 71%
inhibition (HT-29 [16]): Dose-dependent effect
CC50 (HT-29 [16]; HT-29, 72 h): 7 µM
IC50 [17]: 0.24 µM
inhibition at 75 µM (HT-29 [18]): 52 to 98%
Activity [19]: inactive

Compound: Cc1cccc(Nc2cc(Cl)nc(SCC(=O)O)n2)c1C
inhibition (Homo sapiens [20]): inactive
inhibition (Homo sapiens [21]): inactive

Compound: CC(C)(Oc1ccc(CCOc2ccc(NC(=O)Nc3ccccc3)cc2)cc1)C(=O)NCc1ccccc1
IC50 [17]: 10.3 µM
Activity [19]: inactive

Compound: CCCCNC(=O)C(C)(C)Oc1ccc(CCOc2ccc(NC(=O)c3ccccc3)cc2)cc1
Activity [19]: inactive

Compound: CC(C)(Oc1ccc(CCOc2ccc(NC(=O)c3ccccc3)cc2)cc1)C(=O)Nc1ccccc1
IC50 [17]: 12.3 µM
Activity [19]: inactive

Compound: CC(C)(Oc1ccc(CCOc2ccc(NC(=O)c3ccccc3)cc2)cc1)C(N)=O
IC50 [17]: 7 µM
Activity [19]: inactive

Second part, led by results:

IC50 [17]: 3.2 µM
Activity [19]: inactive
Compound: CC(C)(Oc1ccc(CCOc2ccc(/N=N/c3ccccc3)cc2)cc1)C(=O)NS(=O)(=O)c1ccc(NC(=O)Cc2ccccc2)cc1

Activity [22]: inactive
Compound: CC(C)(CCCOc1ccc(/C=C/c2ccccc2)cc1)C(=O)NS(C)(=O)=O
Activity (HepG2): Toxic

IC50 [23]: 14 µM
IC50 [17]: 1.2 µM
Imax [19]: 87%
Compound: CC(C)(Oc1ccc(CCOc2ccc(/N=N/c3ccccc3)cc2)cc1)C(=O)NS(=O)(=O)c1ccccc1
Activity (HepG2): Toxic
